Hits are enriched below; roughly 2.3% of the tested compounds scored in any of these assays.
LMPTP inh: blocks human LMPTP phosphatase | P24666 | recombinant LMPTP-A, OMFP fluorogenic substrate, fluorescence intensity | inhibition, % at 20 µM | actives 0.22% (n = 360,000) | AID 651560;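 active = compounds that cut the enzyme signal by at least half of the control window in the single-dose screen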;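 also: plate controls were DMSO wells with enzyme plus substrate for no effect and substrate without enzyme for full effect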
Target sequence (P24666 whole entry, looked up): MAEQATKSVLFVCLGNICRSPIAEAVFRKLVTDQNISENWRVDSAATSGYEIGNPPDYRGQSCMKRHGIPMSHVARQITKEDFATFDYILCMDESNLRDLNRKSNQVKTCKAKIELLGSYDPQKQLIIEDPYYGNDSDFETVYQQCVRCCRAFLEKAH
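Assay system: LMPTP-A phosphatase enzyme | Input: 0.625 nM enzyme | Also added: Fluorogenic phosphatase substrate OMFP at 400 µM final | Compound dosing: One test concentration per compound, 20 µM, with 3% DMSO overall | Schedule: 50 min enzyme reaction at room temperature, protected from light | Signal: Fluorescence intensity | Benchmarks: no-enzyme and uninhibited controls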
DNMT1 block: DNMT1 (human) enzyme inhibition; inhibition (reported as % activation of signal), % at 10 µM; P26358; AID 588458; DNMT1 molecular beacon, Hinp1I cleavage, fluorescence; actives 0.83% (n = 360,000); in the data active = inhibition above about 50%
Rpn11 block: inhibitors of human proteasome Rpn11. inhibition, % at 20 µM. human 26S proteasome, Ub4-pepOG fluorescence polarization; 20S core pre-blocked with epoxomicin. actives 0.59% (n = 360,000);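 active = inhibition at 20 µM, scaled to each plate's controls, above about 33%, limit read from the data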
Target sequence (O00487 whole entry, looked up): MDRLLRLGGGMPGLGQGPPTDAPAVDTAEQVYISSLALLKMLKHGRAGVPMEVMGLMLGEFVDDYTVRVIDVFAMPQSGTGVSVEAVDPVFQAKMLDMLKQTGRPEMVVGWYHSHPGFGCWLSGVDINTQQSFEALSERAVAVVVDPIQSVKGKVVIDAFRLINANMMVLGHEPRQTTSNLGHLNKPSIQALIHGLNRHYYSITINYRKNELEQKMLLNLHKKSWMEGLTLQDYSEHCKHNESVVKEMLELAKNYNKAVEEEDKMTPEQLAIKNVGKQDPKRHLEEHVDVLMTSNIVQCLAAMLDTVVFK
STEP block: blocks human striatal-enriched tyrosine phosphatase. P54829. recombinant STEP, OMFP fluorogenic substrate, fluorescence. inhibition, % at 20 µM. actives 0.25% (n = 360,000). AID 588621;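 active = inhibition at 20 µM, scaled per plate between control wells, above about 37%, limit read from the data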;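 also: 0% = DMSO with enzyme and substrate and 100% = substrate only without enzyme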
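System: STEP phosphatase, cell-free reaction; Buffer or medium: Bis-Tris pH 6.0 buffer with DTT, detergent; Incubation: 20 min at room temperature, dark; Measured by: fluorescence, 480/540 nm.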
SUMO1 PPI mod: alters human SUMO1 binding to SIM partners; P63165; SUMO1 binding to a labelled peptide, TR-FRET, 1 h; inhibition, % at 20 µM; actives 0.33% (n = 360,000); in the data active = inhibition above about 37%
Scp-1 inhibitor: Scp-1 (human) phosphatase inhibition; inhibition, % at 20 µM; Q9GZU7; actives 0.88% (n = 340,000); Recombinant Scp1, phosphopeptide, malachite green phosphate absorbance;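 active = inhibition above about 50% at 20 µM, limit read from the data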;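 also: plate controls were DMSO wells with enzyme for no effect and wells lacking enzyme for full effect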
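Times: enzyme reaction 45 min at room temperature, colour 5 min, stabilisation 30 min. Material: SCP-1 catalytic fragment, aa 76-261. Medium: Acidic Tris acetate buffer with magnesium and detergent. Signal: colorimetric free-phosphate detection, absorbance 630 nm. Read-out basis: % inhibition of SCP-1 phosphate liberation. Reagent: Phosphorylated 17-residue peptide substrate.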
DNMT1 confirm: DNMT1 inhibition confirmation, single concentration; actives 8% (n = 2,300); inhibition, % at 10 µM; DNMT1 molecular beacon HinP1I cleavage, fluorescence; shares compounds with DNMT1 block;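 active = average inhibition of at least 30% in the single-concentration confirmation test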
Beacon interf: counter-screen for DNMT1 inhibitors: spectral interference. shares compounds with DNMT1 block. DNMT1 molecular beacon spectral interference counterscreen, fluorescence 485/520. activation (fluorescence interference), % at 10 µM. actives 1% (n = 2,300);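 active = activation of at least 30% at 10 µM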;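 also: DNMT1 catalytic domain with a HinP1I cleavage step and a FAM/dabcyl DNA beacon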
Starred values were filed as active, the others as inactive.

How did COc1ccc(NC(=O)c2cc(-c3ccco3)nc3ccccc23)cn1 do in these assays?
LMPTP inh: 14; DNMT1 block: 49; Rpn11 block: -10; STEP block: 4; SUMO1 PPI mod: -5; Scp-1 inhibitor: 67*; DNMT1 confirm: 2; Beacon interf: 0

What do the screens show for `O=C(CC(C(=O)O)c1cccc(Cl)c1Cl)c1ccccc1` (centres undefined)?
LMPTP inh: 1; DNMT1 block: 0; Rpn11 block: 11; STEP block: 2; SUMO1 PPI mod: 3; Scp-1 inhibitor: -19

How did O=C1S/C(=C/c2ccc(N3CCOCC3)o2)C(=O)N1Cc1ccc(F)cc1 do in these assays?
LMPTP inh: 0; DNMT1 block: 3; STEP block: -15; SUMO1 PPI mod: -31; Scp-1 inhibitor: 7

Results for CCc1noc(C)c1C(=O)OCC(=O)Nc1cccc(C)c1 ?
LMPTP inh: -1; DNMT1 block: 77*; Rpn11 block: 6; STEP block: -3; SUMO1 PPI mod: 2; Scp-1 inhibitor: -6; DNMT1 confirm: 3; Beacon interf: 3

How did COc1ccccc1CNC(=O)C1CCC(CNc2c(N3CCC(C)CC3)c(=O)c2=O)CC1 (centres undefined) do in these assays?
LMPTP inh: 0; DNMT1 block: 0; Rpn11 block: -7; STEP block: -1; SUMO1 PPI mod: -2; Scp-1 inhibitor: -7

Results for CCc1ccc(-c2nc(NC(=O)c3ccc(OCC(=O)Nc4ccc(F)cc4)c(OC)c3)sc2C)cc1 ?
LMPTP inh: -1; DNMT1 block: 61*; Rpn11 block: -3; STEP block: 1; SUMO1 PPI mod: -12; Scp-1 inhibitor: -5; DNMT1 confirm: 0; Beacon interf: 1

How did Cc1cccc(NC(=O)CN2C(=O)N/C(=C\c3cccn3-c3cccc(C(=O)O)c3)C2=O)c1 do in these assays?
LMPTP inh: 0; DNMT1 block: 34; Rpn11 block: -9; STEP block: 3; SUMO1 PPI mod: -14; Scp-1 inhibitor: 18

How did O=C(Nc1ccc(F)c(Cl)c1)[C@@H]1O[C@H](CO)[C@H](O)[C@H](O)[C@H]1O do in these assays?
LMPTP inh: 0; DNMT1 block: 0; Rpn11 block: -5; STEP block: 0; SUMO1 PPI mod: 2

Results for O=c1nc(Nc2ccccc2)sc2ccc([N+](=O)[O-])cc12 ?
LMPTP inh: 26; DNMT1 block: 57*; Rpn11 block: 19; STEP block: 6; SUMO1 PPI mod: -10; Scp-1 inhibitor: 43; DNMT1 confirm: 1; Beacon interf: -3

How did COC(=O)COc1ccc(S(=O)(=O)Nc2ccccc2SC)cc1 do in these assays?
LMPTP inh: -1; DNMT1 block: 79*; Rpn11 block: -5; STEP block: -1; SUMO1 PPI mod: -1; Scp-1 inhibitor: -28; DNMT1 confirm: 4; Beacon interf: 8

How did CC(C)CC(=O)NS(=O)(=O)c1ccc(NS(C)(=O)=O)cc1 do in these assays?
LMPTP inh: 0; DNMT1 block: 0; Rpn11 block: 6; STEP block: -3; SUMO1 PPI mod: -1; Scp-1 inhibitor: -21

What do the screens show for `COCCN(C(=O)c1csnn1)C(C(=O)NC1CCCCC1)c1ccccc1` (centres undefined)?
LMPTP inh: -2; DNMT1 block: 4; Rpn11 block: -6; STEP block: 3; SUMO1 PPI mod: 3; Scp-1 inhibitor: -1

Results for CCc1ccc([C@H]2C(C(=O)O)=C[C@@H](CC)N2S(=O)(=O)c2ccc(C)cc2)cc1 ?
LMPTP inh: -2; DNMT1 block: 74*; Rpn11 block: 1; STEP block: 2; SUMO1 PPI mod: 2; Scp-1 inhibitor: 8; DNMT1 confirm: 4; Beacon interf: 1
